The values that follow come from ChEMBL document CHEMBL4732210, “Discovery of new phenyl sulfonyl-pyrimidine carboxylate derivatives as the potential multi-target drugs with effective anti-Alzheimer's action: Design, synthesis, crystal structure and in-vitro biological evaluation” (Eur J Med Chem, 2021).

The source made the active and inactive calls. No cut-off for these calls is given here.

For one test, the species on record is Homo sapiens. In words: Selectivity index, ratio of IC50 for BuChE in human serum to IC50 for AChE in human erythrocytes measured by DTNB reagent based Ellman's method. It is filed as cell-based.
Test [1] concerns the target Amyloid-beta precursor protein (Homo sapiens) (UniProt P05067). In words: Inhibition of self-induced amyloid beta (1 to 42) (unknown origin) aggregation assessed as reduced particle size at 10 uM measured after 48 hrs by Dynamic light scattering analysis. In outline:
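Aβ1-42 stock (100 μM) in PBS pH 7.4, […], incubated with compound (10 μM) in the dark at 37 °C for 48 h. Particle size distribution then measured by dynamic light scattering.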

In test [2] the target is Acetylcholinesterase (Homo sapiens) (UniProt P22303). Put plainly: Inhibition of AChE in human erythrocytes assessed as inhibition of AChE-induced amyloid beta (1 to 42) aggregation by measuring reduced particle size at 10 uM measured after 48 hrs by Dynamic light scattering analysis. It is filed as cell-based. The following applies: Erythrocyte. In outline:
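Aβ1-42 with AChE (10 unit/mL) incubated with compound at 10 μM in PBS pH 7.4, in the dark for 48 h at 37 °C. Particle size distribution then measured by dynamic light scattering.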

Test [3] deals with Amyloid-beta precursor protein (Homo sapiens) (UniProt P05067). Put plainly: Inhibition of amyloid beta (1 to 42) (unknown origin) aggregation at 22 uM measured after 24 hrs by Transmission electron microscopy method. In outline:
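Aβ1-42 (44 μM) co-incubated with compound (22 μM) at 37 °C for 24 h. 10 μL aliquots placed on carbon-coated copper grids, stained with 1% uranyl acetate, blotted and dried 15 min at room temperature. Fibril morphology imaged by […]TEM. Controls were Aβ1-42 alone at 37 °C for 24 h and Aβ1-42 alone at 0 h.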

For test [4], the target named is Acetylcholinesterase (Homo sapiens) (UniProt P22303). Put plainly: Inhibition of AChE in human erythrocytes assessed as inhibition of AChE-induced amyloid beta(1 to 42) aggregation at Abeta42:compound concentration ratio of 10:10 measured after 48 hrs by thioflavin-T assay. In kind it is cell-based. The following applies: Erythrocyte. In outline: (§1)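 Aβ1-42 (stock in 1% ammonium hydroxide; final 10 μM) plus human erythrocyte AChE. Incubated 48 h at 37 °C with or without compound (5, 10, 20 μM; DMSO stock diluted in PBS pH 7.4). Then diluted in 50 mM glycine-NaOH pH 8.0 containing 5 μM thioflavin T. Fluorescence normalised to control; three separate experiments.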
Acetylcholinesterase (Homo sapiens), sequence (P22303 whole entry): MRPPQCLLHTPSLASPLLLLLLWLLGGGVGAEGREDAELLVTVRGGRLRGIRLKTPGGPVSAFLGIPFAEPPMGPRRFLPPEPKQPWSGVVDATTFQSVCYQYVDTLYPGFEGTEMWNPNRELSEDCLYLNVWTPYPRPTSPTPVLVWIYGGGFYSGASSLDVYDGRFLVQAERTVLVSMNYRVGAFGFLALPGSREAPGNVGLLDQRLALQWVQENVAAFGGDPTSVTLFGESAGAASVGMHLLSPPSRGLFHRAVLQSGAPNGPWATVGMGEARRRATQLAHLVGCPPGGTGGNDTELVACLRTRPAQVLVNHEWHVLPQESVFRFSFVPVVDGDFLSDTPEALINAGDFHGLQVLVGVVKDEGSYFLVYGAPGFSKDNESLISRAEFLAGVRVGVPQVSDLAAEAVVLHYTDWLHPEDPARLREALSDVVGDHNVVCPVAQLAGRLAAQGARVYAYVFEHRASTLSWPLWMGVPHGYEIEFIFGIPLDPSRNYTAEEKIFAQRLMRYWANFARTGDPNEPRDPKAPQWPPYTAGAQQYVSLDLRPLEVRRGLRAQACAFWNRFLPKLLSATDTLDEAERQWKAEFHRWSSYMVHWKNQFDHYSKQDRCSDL

Another test relates to MC65. Put plainly: Neuroprotective activity in human MC65 cells cultured in TC-deficient medium assessed as inhibition of TC-deficiency induced oxidative stress by measuring increase in cell viability at 1 to 80 uM measured after 12 hrs by MTT assay. It is filed as functional, cell-based. Particulars: dose 1-80 µM. In outline: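 MC65 cells grown in MEM, PBS-washed and resuspended in MEM, then seeded at 5×10⁴ cells/well with or without TC. Compounds (80–1 μM) added to TC-free wells and incubated 12 h at 37 °C. MTT (5 mg/ml) added for a further 4 h; formazan dissolved in DMSO:H₂O 1:1 and read at 570 nm. Viability expressed as % of +TC control. Triplicate wells, three runs.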

For test [5], the target named is Acetylcholinesterase (Homo sapiens) (UniProt P22303). In words: Inhibition of AChE in human erythrocytes assessed as inhibition of AChE-induced amyloid beta(1 to 42) aggregation at Abeta42:compound concentration ratio of 10:20 measured after 48 hrs by thioflavin-T assay. In kind it is cell-based. Particulars: Erythrocyte. In outline: as §1
For test [6] the target is unchanged. In words: Non-competitive inhibition of AChE in human erythrocytes assessed as ratio of Vmax to Km at 100 nM measured at 2 mins interval for 10 mins by Lineweaver-Burk plot analysis. Particulars: Erythrocyte. It is filed as cell-based. In outline: (§2)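 Human AChE kinetics in the Ellman DTNB assay. Inhibitor at 25, 50 and 100 nM, each with six ATCI concentrations, against an inhibitor-free series. Activity read every 2 min over 10 min. Km and Vmax from Michaelis–Menten non-linear regression; mechanism from Lineweaver–Burk plots; Ki from Dixon plot over four inhibitor concentrations and from slope/intercept replots. Triplicate.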

Test [7] has the same target. In words: Non-competitive inhibition of AChE in human erythrocytes assessed as ratio of Vmax to Km at 25 nM measured at 2 mins interval for 10 mins by Lineweaver-Burk plot analysis. In kind it is cell-based. Particulars: Erythrocyte. In outline: as §2
Test [8] has the same target. Put plainly: Non-competitive inhibition of AChE in human erythrocytes assessed as decrease in Vmax with constant Km measured at 2 mins interval for 10 mins by Lineweaver-Burk plot analysis. It is filed as cell-based. Particulars: Erythrocyte. In outline: as §2
Test [9] shares this target. Put plainly: Non-competitive inhibition of AChE in human erythrocytes assessed as ratio of Vmax to Km at 50 nM measured at 2 mins interval for 10 mins by Lineweaver-Burk plot analysis. It is filed as cell-based. The following applies: Erythrocyte. In outline: as §2

Amyloid-beta precursor protein (Homo sapiens), sequence (P05067 whole entry): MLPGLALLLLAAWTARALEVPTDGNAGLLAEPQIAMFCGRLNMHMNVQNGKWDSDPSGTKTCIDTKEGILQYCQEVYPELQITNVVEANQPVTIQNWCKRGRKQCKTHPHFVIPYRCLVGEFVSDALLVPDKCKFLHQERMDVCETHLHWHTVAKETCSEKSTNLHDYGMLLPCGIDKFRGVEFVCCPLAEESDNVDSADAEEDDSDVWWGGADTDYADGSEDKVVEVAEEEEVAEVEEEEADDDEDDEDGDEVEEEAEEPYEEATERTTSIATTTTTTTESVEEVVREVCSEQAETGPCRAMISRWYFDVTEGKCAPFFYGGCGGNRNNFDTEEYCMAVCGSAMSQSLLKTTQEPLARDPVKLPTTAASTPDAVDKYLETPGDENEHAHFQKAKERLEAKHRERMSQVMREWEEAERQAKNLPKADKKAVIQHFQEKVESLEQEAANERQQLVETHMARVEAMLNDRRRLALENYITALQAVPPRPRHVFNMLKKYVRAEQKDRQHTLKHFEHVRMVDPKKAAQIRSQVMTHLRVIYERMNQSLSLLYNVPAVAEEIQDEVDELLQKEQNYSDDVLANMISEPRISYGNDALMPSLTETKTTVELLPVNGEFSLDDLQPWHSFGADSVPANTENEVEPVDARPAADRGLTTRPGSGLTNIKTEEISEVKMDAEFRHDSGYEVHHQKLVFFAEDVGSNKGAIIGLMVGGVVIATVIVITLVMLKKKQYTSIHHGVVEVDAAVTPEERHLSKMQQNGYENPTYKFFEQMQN

For the molecule `CCOC(=O)c1c(C)nc(N2CCN(S(=O)(=O)c3ccc(N)c(OC)c3)CC2)nc1-c1ccc(OC)c(OC)c1`, in the test filed under Homo sapiens, the Ratio IC50 is 0.4.

Regarding `CCOC(=O)c1c(C)nc(N2CCN(S(=O)(=O)c3ccc(N)c(Cl)c3)CC2)nc1-c1ccc(OC)c(OC)c1`, the inhibition result in test [1], in [2] and in test [3] was “Active” each time. In the test listed under Homo sapiens, the Ratio IC50 was found to be 0.28. Further, the inhibition was found to be 22.2% in test [4] and 35.3% in test [5]. Also, in the test with MC65, the outcome was Active.

As for `CCOC(=O)c1c(C)nc(N2CCN(S(=O)(=O)c3ccc(NC(C)=O)c(Cl)c3)CC2)nc1-c1ccc(OC)c(OC)c1`, the inhibition result in test [1], in [2], in test [3] and in test [8] was “Active” each time. Also, in the test filed under Homo sapiens, the Ratio IC50 was determined as 0.23. Besides, the results for the inhibition in [4] and in test [5] were 35.5% and 51.3%, respectively. The Vmax/Km in test [6] was 0.056; in test [7], 0.094; in [9], 0.076.

Regarding `CCOC(=O)c1c(C)nc(N2CCN(S(=O)(=O)c3ccc(N)c(OC)c3)CC2)nc1-c1ccc(OC)cc1`, the Ratio IC50 in the test listed under Homo sapiens was 0.36.

For `CCOC(=O)c1c(C)nc(N2CCN(S(=O)(=O)c3ccc(NC(C)=O)c(F)c3)CC2)nc1-c1ccc(OC)cc1`, the Ratio IC50 in the test filed under Homo sapiens came to 0.42.

As to `CCOC(=O)c1c(C)nc(N2CCN(S(=O)(=O)c3ccc(NC(C)=O)c(OC)c3)CC2)nc1-c1ccccc1`, the Ratio IC50 in the test filed under Homo sapiens came to 0.42.

As for `CCOC(=O)c1c(C)nc(N2CCN(S(=O)(=O)c3ccc(NC(C)=O)c(Cl)c3)CC2)nc1-c1ccccc1`, the Ratio IC50 in the test listed under Homo sapiens came to 0.61.

For the molecule `CCOC(=O)c1c(C)nc(N2CCN(S(=O)(=O)c3ccc(N)c(F)c3)CC2)nc1-c1ccc(OC)cc1`, in the test filed under Homo sapiens, the Ratio IC50 is 0.64.

Regarding `CCOC(=O)c1c(C)nc(N2CCN(S(=O)(=O)c3ccc(N)c(Cl)c3)CC2)nc1-c1ccccc1`, in the test filed under Homo sapiens, the Ratio IC50 turned out to be 0.57.

For `CCOC(=O)c1c(C)nc(N2CCN(S(=O)(=O)c3ccc(N)c(F)c3)CC2)nc1-c1ccc(OC)c(OC)c1`, the Ratio IC50 in the test filed under Homo sapiens is 0.37.

For `CCOC(=O)c1c(C)nc(N2CCN(S(=O)(=O)c3ccc(NC(C)=O)cc3)CC2)nc1-c1ccc(OC)cc1`, in the test filed under Homo sapiens, the Ratio IC50 turned out to be 0.42.

On to `CCOC(=O)c1c(C)nc(N2CCN(S(=O)(=O)c3ccc(N)c(Cl)c3)CC2)nc1-c1ccc(OC)cc1`, for which the Ratio IC50 in the test listed under Homo sapiens was found to be 0.43.

Consider `CCOC(=O)c1c(C)nc(N2CCN(S(=O)(=O)c3ccc(NC(C)=O)cc3)CC2)nc1-c1ccccc1`, for which, in the test listed under Homo sapiens, the Ratio IC50 was determined as 0.54.

As for `CCOC(=O)c1c(C)nc(N2CCN(S(=O)(=O)c3ccc(NC(C)=O)c(F)c3)CC2)nc1-c1ccc(OC)c(OC)c1`, the Ratio IC50 in the test listed under Homo sapiens was found to be 0.41.

Turning to `CCOC(=O)c1c(C)nc(N2CCN(S(=O)(=O)c3ccc(N)cc3)CC2)nc1-c1ccc(OC)cc1`, the Ratio IC50 in the test filed under Homo sapiens was found to be 0.33.

`CCOC(=O)c1c(C)nc(N2CCN(S(=O)(=O)c3ccc(NC(C)=O)cc3)CC2)nc1-c1ccc(OC)c(OC)c1`: in the test filed under Homo sapiens, the Ratio IC50 turned out to be 0.35.

Take `CCOC(=O)c1c(C)nc(N2CCN(S(=O)(=O)c3ccc(NC(C)=O)c(F)c3)CC2)nc1-c1ccccc1`: the Ratio IC50 in the test filed under Homo sapiens turned out to be 0.35.

With `CCOC(=O)c1c(C)nc(N2CCN(S(=O)(=O)c3ccc(N)c(OC)c3)CC2)nc1-c1ccccc1`, in the test listed under Homo sapiens, the Ratio IC50 was found to be 0.29.

Take `CCOC(=O)c1c(C)nc(N2CCN(S(=O)(=O)c3ccc(N)cc3)CC2)nc1-c1ccc(OC)c(OC)c1`: in the test filed under Homo sapiens, the Ratio IC50 came to 0.31.

As to `CCOC(=O)c1c(C)nc(N2CCN(S(=O)(=O)c3ccc(NC(C)=O)c(Cl)c3)CC2)nc1-c1ccc(OC)cc1`, the Ratio IC50 in the test filed under Homo sapiens turned out to be 0.4.

`CCOC(=O)c1c(C)nc(N2CCN(S(=O)(=O)c3ccc(NC(C)=O)c(OC)c3)CC2)nc1-c1ccc(OC)c(OC)c1`: the Ratio IC50 in the test listed under Homo sapiens was determined as 0.38.

As for `CCOC(=O)c1c(C)nc(N2CCN(S(=O)(=O)c3ccc(NC(C)=O)c(OC)c3)CC2)nc1-c1ccc(OC)cc1`, the Ratio IC50 in the test listed under Homo sapiens came to 0.4.

By inhibition is commonly meant the change of the read-out against control, counted positive when it falls.
